The source made the active and inactive calls. No cut-off for these calls is given here.
T1: 17-beta-hydroxysteroid dehydrogenase type 1 (Homo sapiens, UniProt P14061)
T1 sequence (P14061 whole entry): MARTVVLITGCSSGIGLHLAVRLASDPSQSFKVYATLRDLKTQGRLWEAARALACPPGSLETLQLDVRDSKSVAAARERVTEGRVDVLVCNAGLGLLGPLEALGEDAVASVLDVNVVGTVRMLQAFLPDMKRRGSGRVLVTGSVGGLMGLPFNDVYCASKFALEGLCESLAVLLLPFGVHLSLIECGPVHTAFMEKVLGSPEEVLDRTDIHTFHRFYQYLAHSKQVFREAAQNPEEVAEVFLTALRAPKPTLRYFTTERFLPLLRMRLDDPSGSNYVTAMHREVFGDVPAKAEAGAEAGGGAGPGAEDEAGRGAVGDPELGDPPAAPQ

T2: 17-beta-hydroxysteroid dehydrogenase type 2 (Homo sapiens) (UniProt P37059)
T2 sequence (whole entry): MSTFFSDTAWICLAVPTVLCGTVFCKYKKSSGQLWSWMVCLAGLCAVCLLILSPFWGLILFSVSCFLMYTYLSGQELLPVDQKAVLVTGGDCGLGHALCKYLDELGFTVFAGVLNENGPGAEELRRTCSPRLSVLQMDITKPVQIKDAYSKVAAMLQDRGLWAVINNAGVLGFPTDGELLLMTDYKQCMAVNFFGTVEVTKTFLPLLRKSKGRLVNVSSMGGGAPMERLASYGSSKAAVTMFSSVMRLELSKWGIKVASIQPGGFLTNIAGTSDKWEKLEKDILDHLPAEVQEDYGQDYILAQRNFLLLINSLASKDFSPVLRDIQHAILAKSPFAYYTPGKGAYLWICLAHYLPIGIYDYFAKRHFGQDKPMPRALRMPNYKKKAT


Tests used:
T47D [1] = test: Antiproliferative activity against estrogen receptor positive human T47D cells at 0.1 uM after 8 days relative to control; format: functional, cell-based
Outline: (§1)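 Estrogen-starved cells, resuspended in phenol red-free medium (RPMI for T-47D, DME-F12 for MCF-7) with insulin (50 ng/mL) and 5% dextran-coated charcoal-treated FBS, seeded 3000 cells/well. After 48 h medium replaced with compound dilutions (0.01, 0.1, 1 μM), renewed every 2 days for 8 days. Growth read by CellTiter 96 Aqueous assay; control = 100%; triplicate, mean ± SEM.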

MCF7 [2] = test: Antiproliferative activity against estrogen receptor positive human MCF7 cells at 0.1 uM after 8 days relative to control; format: functional; outline: as §1
T47D [3] = test: Antiproliferative activity against estrogen receptor positive human T47D cells at 1 uM after 8 days relative to control; format: functional; outline: as §1
T47D [4] = test: Antiproliferative activity against estrogen receptor positive human T47D cells at 0.01 uM after 8 days relative to control; format: functional, cell-based; outline: as §1
MCF7 [5] = test: Reversal of estrogen-induced proliferation in estrogen-sensitive human MCF7 cells at 0.5 uM after 8 days relative to control; format: functional, cell-based
Outline: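 Antiestrogenic test: MCF-7 cells plated in phenol red-free DME-F12 with charcoal-stripped FBS; two days later incubated 8 days with E₂ (0.1 nM) plus compound (0.5 μM), pure antiestrogen EM-139 (0.5 μM) as reference, medium changed every second day. CellTiter 96 Aqueous read-out; triplicate, mean ± SEM.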

[6] = target: T1, 17-beta-hydroxysteroid dehydrogenase type 1; test: Inhibition of 17beta-HSD1 in human T47D cells assessed as inhibition of transformation of [14C]-estrone into [14C]estrogen; format: cell-based
[7] = target: T2, 17-beta-hydroxysteroid dehydrogenase type 2 (Homo sapiens); test: Inhibition of 17beta-HSD2 over-expressed in HEK293 cells assessed as inhibition of transformation of [14C]-estrogen into [14C]-estrone at 10 uM; format: cell-based
T47D [8] = test: Reduction of estrone-induced human T47D cell growth at 0.5 uM after 8 days relative to control; format: functional; parameters: scale not given: the % may be the effect or the level left
Outline: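 T-47D cells in estrogen-free phenol red-free RPMI with insulin and 5% charcoal-stripped FBS, grown 8 days with E₁ (0.01, 0.1, 1 or 5 nM) plus inhibitor (0.05–1 μM), medium changed every 2 days. Proliferation by CellTiter 96 Aqueous assay; growth without E₁ and inhibitor = 100%. Triplicate, mean ± SEM; Duncan–Kramer test.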

[9] = substrate: C[C@]12CC[C@@H]3c4ccc(O)cc4CC[C@H]3[C@@H]1CC[C@@H]2O
[10] = substrate: C[C@]12CC[C@@H]3c4ccc(O)cc4CC[C@H]3[C@@H]1CCC2=O

| Molecule | Activity (T47D [1]) | Activity (MCF7 [2]) [%] | Activity (T47D [3]) [%] | Activity (T47D [4]) | Activity (MCF7 [5]) | IC50 [6] [nM] | other results |
| --- | --- | --- | --- | --- | --- | --- | --- |
| C[C@]12CC[C@@H]3c4ccccc4CC[C@H]3[C@@H]1C[C@H](Cc1cccc(C(N)=O)c1)[C@@H]2O | inactive | 31 | 47 | inactive |  |  |  |
| CCCCN(C)C(=O)CCCCCCCCCC[C@@H]1Cc2cc(O)ccc2[C@H]2CC[C@]3(C)[C@@H](O)[C@H](Cl)C[C@H]3[C@H]12 |  |  |  |  | Active |  |  |
| C[C@]12CC[C@@H]3c4ccc(O)cc4CC[C@H]3[C@@H]1C[C@H](Cc1cccc(C(N)=O)c1)C2=O |  |  |  |  |  | 171 |  |
| C[C@]12CC[C@@H]3c4ccc(O)cc4CC[C@H]3[C@@H]1C[C@H](Cc1cccc(C(N)=O)c1)[C@@H]2O |  |  |  |  | inactive | 44 | Activity [7]: inactive; Activity (T47D [8]): 62% |
| COc1cc2c(cc1O)CC[C@@H]1[C@@H]2CC[C@]2(C)[C@@H](O)[C@@H](Cc3cccc(C(N)=O)c3)C[C@@H]12 | inactive | 21 | 41 | inactive |  |  |  |
| 17-beta-hydroxysteroid dehydrogenase type 1 (Homo sapiens), P14061 (protein) MARTVVLITGCSSGIGLHLAVRLASDPSQSFKVYATLRDLKTQGRLWEAARALACPPGSLETLQLDVRDSKSVAAARERVTEGRVDVLVCNAGLGLLGPLEALGEDAVASVLDVNVVGTVRMLQAFLPDMKRRGSGRVLVTGSVGGLMGLPFNDVYCASKFALEGLCESLAVLLLPFGVHLSLIECGPVHTAFMEKVLGSPEEVLDRTDIHTFHRFYQYLAHSKQVFREAAQNPEEVAEVFLTALRAPKPTLRYFTTERFLPLLRMRLDDPSGSNYVTAMHREVFGDVPAKAEAGAEAGGGAGPGAEDEAGRGAVGDPELGDPPAAPQ |  |  |  |  |  |  | Km [9]: 4.6 µM; Km [10]: 0.03 µM |

— ChEMBL document CHEMBL1143127 (Bioorg Med Chem, 2008)
